Screening data deposited in PubChem BioAssay by Broad Institute.
Shown are actives, neighbours in structure and some others; about 2.9% of the full set was active somewhere.
INS-1E GSIS act: primary screen for activators of insulin secretion dependent on glucose, INS-1E cells, GLuc reporter luminescence; INS-1E GLuc reporter insulin secretion, 2-3 h; activation, % at 16.6 µM; hit rate 0.61% among 370,000; AID 743287;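 active = lowest replicate activation of at least 40%, so every replicate reaches that level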;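 also: 0% = median of neutral control wells and 100% = median of IBMX positive control wells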
Cneo AK release: Cryptococcus neoformans lysis via adenylate kinase release; C. neoformans lysis, adenylate kinase release luminescence, 4 h; normalised: neutral wells 0, clomiphene wells 100; hit rate 0.2% among 360,000; lysis activity, % at 15 µM;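 active = mean lysis activity across replicates of at least 80%, whatever share of replicates individually reach that level; inactive = mean lysis activity below 80%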
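Material: C. neoformans cells; Schedule: 4 h static compound exposure, 37 °C, read 1 h post-reagent; Measured by: adenylate kinase release luminescence; Read-out: signal increase indicating cell lysis; Controls: Clomiphene as positive lysis control.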
Env fusion inh: inhibitors of HIV Env-mediated cell fusion; HeLa-JRFL Env/CEM21 cell fusion, luciferase; hit rate 1.1% among 360,000; inhibition, % at 12.3 µM;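 active = mean replicate inhibition score of at least 50 and every replicate individually at or above 50; inconclusive = only one of the two criteria met; inactive = mean below 50 and not all replicates reaching 50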;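 also: 0% = plate neutral controls and 100% = maraviroc near 300 nM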
PAX8 reporter: PAX8 transcriptional activity inhibition | hit rate 1.2% among 360,000 | inhibition, % at 12.6 µM | RMG-I TPO-luciferase reporter, SteadyGlo, 24 h;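 active = mean replicate inhibition at least 60% with every replicate also reaching 60%; inconclusive = only one of the two criteria is met; inactive = mean below 60% and not all replicates reaching 60%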;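 also: luciferase light reporting Pax8 driven TPO promoter activity; plate controls were median of neutral control wells for no effect and mitoxantrone controls for full effect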
dFosB act: activators of mouse delta FosB homodimer; purified delta FosB, TAMRA-CDK5 oligo fluorescence polarization; percent of positive-control signal above neutral wells; activation, % at 25 µM; hit rate 0.99% among 340,000; AID 493131;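 active = mean activation above about 17%, with every replicate also reaching it, limit read from the data, passing the limit was not always enough; inconclusive = only one of the two conditions met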
CDK5 inh: inhibitors of human CDK5/p35 kinase; Recombinant CDK5/p35, ADP-Glo luminescence, 60 min; hit rate 0.01% among 330,000; inhibition, % at 10 µM; Q00535+Q15078;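 active = highest replicate inhibition of at least 50% and at least 75% of replicates reaching 50%; inconclusive = only one of the two criteria met; inactive = both criteria failed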;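 also: plate controls were DMSO neutral control for no effect and GW8510 at 10 µM for full effect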
Target sequence (Q00535 whole entry, looked up): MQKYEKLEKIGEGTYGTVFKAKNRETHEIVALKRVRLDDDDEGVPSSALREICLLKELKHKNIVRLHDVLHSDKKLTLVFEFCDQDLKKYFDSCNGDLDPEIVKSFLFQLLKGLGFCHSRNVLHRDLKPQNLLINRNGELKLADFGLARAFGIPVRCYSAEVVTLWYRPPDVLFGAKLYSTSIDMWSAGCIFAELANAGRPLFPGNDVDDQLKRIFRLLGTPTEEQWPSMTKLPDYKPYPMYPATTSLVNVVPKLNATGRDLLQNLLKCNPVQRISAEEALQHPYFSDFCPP
Target sequence (Q15078 whole entry, looked up): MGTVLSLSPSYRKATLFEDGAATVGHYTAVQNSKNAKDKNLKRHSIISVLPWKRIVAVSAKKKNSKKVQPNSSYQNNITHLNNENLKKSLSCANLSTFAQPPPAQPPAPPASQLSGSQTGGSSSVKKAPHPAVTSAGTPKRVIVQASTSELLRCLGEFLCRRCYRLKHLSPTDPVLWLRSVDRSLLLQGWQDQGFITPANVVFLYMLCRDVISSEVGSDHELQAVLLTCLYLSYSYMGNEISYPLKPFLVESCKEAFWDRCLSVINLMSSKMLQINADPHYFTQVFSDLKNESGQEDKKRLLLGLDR
The depositor's hits bear a star; ? = inconclusive; / = no result given; ! = a repeat was not active; [ ] = remark or other dose.

SMILES	INS-1E GSIS act	Cneo AK release	Env fusion inh	PAX8 reporter	dFosB act	CDK5 inh
COc1ccccc1-c1cnc2c(c1)C(=O)N([C@H](C)CO)C[C@H](C)[C@H](CN(C)C(=O)c1cccnc1)O2	11	-3	11[16.7 µM]	-34	/	/
C[C@@H]1CN([C@@H](C)CO)C(=O)c2cc(NC(=O)c3ccccc3)ccc2O[C@@H](C)CCCCO[C@@H]1CN(C)Cc1ccc(C(=O)O)cc1	8	0	-6[16.7 µM]	-13	/	/
C[C@@H]1CCCCO[C@H](CN(C)Cc2ccccc2)[C@@H](C)CN([C@H](C)CO)C(=O)c2cc(NC(=O)CCCCCC(=O)Nc3ccccc3N)ccc2O1	-12	/	/	14	/	/
O=c1cc(O)c2sc(Nc3ccc(Cl)c(F)c3)nc2[nH]1	-14	-3	31	70*	-13	3
COCCOc1ccc(C(F)(F)F)cc1NC(=O)c1ccccc1F	50*	/	17	10	2	2
CS(=O)(=O)N1[C@@H](CO)[C@@H](c2ccccc2)C12CN(C(=O)c1ccccc1F)C2	7	/	/	2	/	/
O=C(NCc1ccccc1)C1Cc2c(-c3ccc4c(c3)OCO4)ccnc2O1 (stereo not given)	/	1	-203	68*	/	/
Cc1ccc(S(=O)(=O)N(C)C[C@@H]2Oc3c(NC(=O)Nc4ccc5c(c4)OCO5)cccc3C(=O)N([C@@H](C)CO)C[C@@H]2C)cc1	-4	-6	-4[16.7 µM]	-25	/	/
CC1CC(C)(C)N2C(=O)C3(Nc4ccccc4S3)c3cccc1c32 (stereo not given)	/	22	/	/	-13	-3
COc1ccccc1CNC(=O)C[C@@H]1C[C@H]2c3cc(NC(=O)Nc4ccccc4F)ccc3O[C@H]2[C@@H](CO)O1	0	94*	-15[16.7 µM]	-13	/	/
CN(c1ncnc(N)c1[N+](=O)[O-])C1CCCCC1	41*	2	44	-49	3	3
COc1ccc(NC(=O)N(C)C[C@H]2OCc3ccccc3-c3c(n(C)c4ccccc34)C(=O)N([C@@H](C)CO)C[C@@H]2C)c(OC)c1	-10	-2	23[16.7 µM]	10	/	/
CCc1cccc(C)c1NC(=O)COC(=O)CNS(=O)(=O)/C=C/c1ccccc1	-2	0	-6	14	-6	-1
Cc1cc(NC(=O)CCC(=O)N(C2CC2)C2(C(=O)NC3CCCC3)CCC(C)CC2)no1 (stereo not given)	/	3	100*	22	-5	1
O=C1CCc2cc(S(=O)(=O)N3CCN(c4ccccc4)CC3)cc3c2N1CCC3	5	1	-10	-13	0	1
COc1ccc(S(=O)(=O)Nc2ccc3c(c2)CC(=O)N([C@H](C)CO)C[C@H](C)[C@@H](CN(C)Cc2ccc4c(c2)OCO4)O3)cc1	-24	3	12[16.7 µM]	/	/	/
COc1ccccc1C(=O)Nc1nc(-c2ccc(S(=O)(=O)N3CCOCC3)cc2)cs1	/	-12	96*	/	11	0
O=C(N/N=C/c1ccc(Br)s1)c1ccco1	-6	/	-38	-96	-3	2
C[C@H]1CNC(=O)c2c(C(=O)N(C)Cc3ccccc3)ncn21	-18	/	18	-3	/	/
COc1cccc(S(=O)(=O)Nc2ccc3c(c2)C(=O)N(C)[C@H]2CC[C@H](CC(=O)Nc4ccc(C(C)C)cc4)O[C@@H]2CO3)c1	-19	-3	39[16.7 µM]	66*	/	/
C/C=C/c1ccc([C@H]2[C@@H](CNC(C)=O)N(Cc3ccccn3)[C@H]2CO)cc1	0	1	/	25	/	/
C[C@H](CO)N1C[C@H](C)[C@H](CN(C)S(=O)(=O)c2ccc(F)cc2)Oc2ncc(/C=C/c3ccccc3)cc2C1=O	7	-1	50*![16.7 µM]	-25	/	/
CN(C)c1ccc(C=c2c3cc(O)ccc3n3c2cc(-c2ccccc2)[n+]3C)cc1	-55	/	64*	73*	82*	3
CCC(=O)N1C[C@H](O)COC[C@@H]2O[C@H](CC(=O)NCC3CCCCC3)CC[C@H]21	2	-3	12[16.7 µM]	-9	/	/
COc1ccccc1CNC(=O)C[C@H]1C[C@H]2c3cc(NC(=O)Nc4ccccc4F)ccc3O[C@H]2[C@H](CO)O1	2	4	-13[16.7 µM]	-18	/	/
SMILES	INS-1E GSIS act	Cneo AK release	Env fusion inh	PAX8 reporter	dFosB act	CDK5 inh
Cc1c(CN(C)C)c2c(n1Cc1ccccc1)C(=O)c1ccc(Br)cc1-2	/	7	26	/	19*	-2
C[C@@H]1CNC(=O)c2c(C(=O)NC3CCN(C(=O)OC(C)(C)C)CC3)ncn21	-1	0	-4	-1	/	/
COc1ccccc1CN(C)C(=O)CN1CCN(C(=O)c2cccs2)CC1	14	-1	68*	-7	0	-1
FC(F)(F)COc1nc(N2CCOCC2)nc(N(c2ccccc2)c2ccccc2)n1	/	0	76*	/	-8	-2
COC(=O)C(NC(=O)c1ccccc1C)(Nc1ncc(S(=O)(=O)c2ccc([N+](=O)[O-])cc2)s1)C(F)(F)F (stereo not given)	/	-4	?	/	-2	2
C[C@@H]1CN([C@H](C)CO)C(=O)c2cc(NC(=O)Nc3cccc4ccccc34)ccc2O[C@H]1CN(C)Cc1ccc2c(c1)OCO2	-16	2	2[16.7 µM]	30	/	/
CCOc1ccc(C(=O)NCC(=O)OCc2c(C)noc2C)cc1	-1	2	/	73*	1	0
C[C@H](CO)N1C[C@H](C)[C@H](CN(C)S(=O)(=O)c2cccs2)Oc2ccc(NC(=O)Nc3cccc4ccccc34)cc2CC1=O	-25	-1	75*[16.7 µM]	16	/	/
COc1ccccc1CCn1cnc(-c2cccc(F)c2)c1C(C)C	64*	/	-1	-12	/	/
CN(c1cccc(NC(=O)CCSc2ccccc2)c1)S(C)(=O)=O	-3	0	/	/	-3	0
CC(C)CC#Cc1ccc2c(c1)O[C@H](CN(C)C(=O)c1ccncc1)[C@H](C)CN([C@@H](C)CO)S2(=O)=O	-36	0	-2[16.7 µM]	/	/	/
COc1ccc(-c2ccc3c(c2)C2CC3CCN2S(=O)(=O)c2ccccc2C)cc1 (stereo not given)	/	0	57*	15	-3	2
CCCCC(=O)NC(c1ccccc1OC)c1ccc2cccnc2c1O (stereo not given)	-27	1	-22	88*	-8	-1
O=C(NCc1ccc(Cl)c(Cl)c1)c1cc(C2CCCCN2C(=O)C2CCCCC2)on1 (stereo not given)	-13	-1	15	36	/	/
COc1ccc(C(=O)Nc2ccc(CN3C(=O)[C@]4(O[C@H](CC(=O)N5Cc6ccccc6C[C@H]5CO)[C@@H]([Si](C)(C)c5ccc(OC)cc5)[C@@H]4C)c4ccccc43)cc2)cc1	/	2	22[16.7 µM]	92*	/	/
